Reference: ChEMBL document CHEMBL4257549, “Design, synthesis and biological evaluation of benzimidazole-rhodanine conjugates as potent topoisomerase II inhibitors” (Medchemcomm, 2018)
pIC50: −log10 of the molar value. Active and inactive are the calls of the source. The rule behind the calls is not given here.

Columns and labels:
DNA [1] = assay: Induction of Escherichia coli pBR322 DNA intercalation assessed as transformation of topoisomerase1-relaxed pBR322 DNA in to supercoiled DNA at 5 uM preincubated for 10 mins followed by topoisomerase-1 addition and measured after 30 mins by agarose gel electrophoresis method; type: nucleic-acid assay
How it was run: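 0.1 μg relaxed DNA incubated with compound 10 min at room temperature, then Topo I (1 U) added, 37 °C for 30 min. Stopped with phenol-chloroform and SDS/EDTA. Products resolved on agarose gel in TAE and imaged under UV.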

HeLa = assay: Cytotoxicity against human HeLa cells after 48 hrs by MTT assay; type: functional, cell-based
How it was run: (§1)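 Cells seeded at 5000 per well, left overnight, then exposed to compound at 0–50 μM for 48 h. MTT (20 μL of 2.5 mg mL−1) added for a further 4 h at 37 °C, formazan dissolved in DMSO, absorbance read at 570 nm. Quadruplicate wells, N > 2 determinations, mean IC50 taken as the concentration reducing cell number to 50%.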

HL-60 = assay: Cytotoxicity against human HL60 cells after 48 hrs by MTT assay; type: functional, cell-based; settings: HL-60, 48 h; how it was run: as §1
MDA-MB-231 = assay: Cytotoxicity against human MDA-MB-231 cells after 48 hrs by MTT assay; type: functional, cell-based; settings: MDA-MB-231, 48 h; how it was run: as §1
Raji = assay: Cytotoxicity against human Raji cells after 48 hrs by MTT assay; type: functional, cell-based; how it was run: as §1
PC-3 = assay: Cytotoxicity against human PC3 cells after 48 hrs by MTT assay; type: functional, cell-based; settings: PC-3, 48 h; how it was run: as §1
A549 = assay: Cytotoxicity against human A549 cells after 48 hrs by MTT assay; type: functional, cell-based; settings: A549, 48 h; how it was run: as §1
Homo sapiens [2] = organism: Homo sapiens; assay: Inhibition of human topoisomerase 2-mediated pBR322 DNA relaxation at 20 uM after 30 mins by agarose gel electrophoresis
Homo sapiens [3] = organism: Homo sapiens; assay: Inhibition of human topoisomerase 2-mediated pBR322 DNA relaxation at 10 uM after 30 mins by agarose gel electrophoresis
[4] = biological target: T1, DNA topoisomerase 1 (Homo sapiens) (UniProt P11387); assay: Inhibition of topoisomerase 1 (unknown origin)-mediated pBR322 DNA relaxation at 50 uM after 30 mins by agarose gel electrophoresis
T1 sequence (whole entry): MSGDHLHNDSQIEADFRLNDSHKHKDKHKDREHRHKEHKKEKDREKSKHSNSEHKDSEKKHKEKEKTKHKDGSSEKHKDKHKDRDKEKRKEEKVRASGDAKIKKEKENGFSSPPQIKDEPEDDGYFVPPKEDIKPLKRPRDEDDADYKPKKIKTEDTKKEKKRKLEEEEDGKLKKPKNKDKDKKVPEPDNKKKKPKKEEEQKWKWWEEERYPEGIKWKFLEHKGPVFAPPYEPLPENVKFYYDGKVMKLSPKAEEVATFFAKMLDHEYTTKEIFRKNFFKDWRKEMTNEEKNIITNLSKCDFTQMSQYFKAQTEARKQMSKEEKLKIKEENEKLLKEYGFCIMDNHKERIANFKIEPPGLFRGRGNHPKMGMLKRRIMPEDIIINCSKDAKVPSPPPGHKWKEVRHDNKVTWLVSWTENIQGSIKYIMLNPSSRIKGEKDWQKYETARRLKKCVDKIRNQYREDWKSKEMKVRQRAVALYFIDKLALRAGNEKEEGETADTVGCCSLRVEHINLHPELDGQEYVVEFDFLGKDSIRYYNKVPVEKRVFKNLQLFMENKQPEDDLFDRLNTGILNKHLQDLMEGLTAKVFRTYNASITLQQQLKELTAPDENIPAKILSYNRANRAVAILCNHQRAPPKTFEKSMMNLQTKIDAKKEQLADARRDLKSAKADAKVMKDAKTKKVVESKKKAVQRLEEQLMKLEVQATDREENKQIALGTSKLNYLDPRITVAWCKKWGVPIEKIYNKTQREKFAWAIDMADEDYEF
How it was run: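 Topo I relaxation of pBR322 with compound at 30 min, 37 °C, camptothecin positive control. Stopped with SDS/bromophenol blue/glycerol dye, run on 1% agarose in TAE for 1.5 h, Ged Red stained, UV visualized.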

Homo sapiens [5] = organism: Homo sapiens; assay: Poison activity at human topoisomerase 2 assessed as […] at 50 uM after 6 mins by agarose gel electrophoresis
Homo sapiens [6] = organism: Homo sapiens; assay: Inhibition of catalytic activity of human topoisomerase 2 assessed as decrease in levels of linear pBR322 DNA trapped by etoposide at 50 uM after 6 mins by agarose gel electrophoresis
DNA [7] = assay: Induction of Escherichia coli pBR322 DNA intercalation assessed as transformation of topoisomerase1-relaxed pBR322 DNA in to supercoiled DNA at 50 uM preincubated for 10 mins followed by topoisomerase-1 addition and measured after 30 mins by agarose gel electrophoresis method; type: nucleic-acid assay
How it was run: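 Unwinding: pBR322 first relaxed by Topo I in buffer (50 mM Tris-HCl pH 7.5, 50 mM KCl, 10 mM MgCl2, 0.5 mM DTT, 0.1 mM EDTA, 30 μg/mL BSA). 0.1 μg relaxed DNA preincubated with compound 10 min at room temperature, then Topo I (1 U) added, 30 min at 37 °C. Phenol-chloroform stop, SDS/EDTA added, agarose electrophoresis in TAE, UV imaging.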

Homo sapiens [8] = organism: Homo sapiens; assay: Inhibition of human topoisomerase 2-mediated pBR322 DNA relaxation at 50 uM after 30 mins by agarose gel electrophoresis
How it was run: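 Relaxation of 200 ng supercoiled pBR322 by 1 U Topo II (TopoGEN) in 20 μL buffer: 50 mM Tris-HCl pH 8.0, 150 mM NaCl, 10 mM MgCl2, 2 mM ATP, 0.5 mM DTT, 30 μg/mL BSA. Incubated 30 min at 37 °C, stopped with sarcosyl/glycerol dye. Products run on 1% agarose in TAE (1.5 h, 75 V), Ged Red stained, UV imaged; etoposide positive control.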

Homo sapiens [9] = organism: Homo sapiens; assay: Inhibition of human topoisomerase 2-mediated pBR322 DNA relaxation at 100 uM after 30 mins by agarose gel electrophoresis
Homo sapiens [10] = organism: Homo sapiens; assay: Poison activity at human topoisomerase 2 assessed as transformation of supercoiled pBR322 DNA to linear pBR322 DNA at 100 uM after 6 mins by agarose gel electrophoresis

Structure (SMILES) | Activity (DNA [1]) | pIC50 (HeLa) | pIC50 (HL-60) | pIC50 (MDA-MB-231) | pIC50 (Raji) | pIC50 (PC-3) | pIC50 (A549) | inhibition (Homo sapiens [2]) | inhibition (Homo sapiens [3]) | inhibition [4] | Activity (Homo sapiens [5]) | inhibition (Homo sapiens [6]) | Activity (DNA [7]) | inhibition (Homo sapiens [8]) | inhibition (Homo sapiens [9]) | Activity (Homo sapiens [10])
CC[n+]1c(-c2ccccc2)c2cc(N)ccc2c2ccc(N)cc21 | Active |  |  |  |  |  |  |  |  |  |  |  |  |  |  | 
O=C(O)CN1C(=O)/C(=C/c2nc3ccccc3n2Cc2ccccc2F)SC1=S |  | 6.19 | 6.68 | 6.48 | 5.91 | 5.73 | 5.57 | Active | Active | inactive | inactive | Active | inactive |  |  | 
O=C(O)CN1C(=O)/C(=C/c2nc3ccc(Cl)cc3n2Cc2ccccc2F)SC1=S |  | 5.12 | 5.28 | 5.02 | 5.05 | 4.76 | 4.57 | Active | Active | inactive |  |  |  | Active |  | 
COc1cc([C@@H]2c3cc4c(cc3[C@@H](O[C@@H]3O[C@@H]5CO[C@@H](C)O[C@H]5[C@H](O)[C@H]3O)[C@H]3COC(=O)[C@H]23)OCO4)cc(OC)c1O [ETOPOSIDE] |  | 4.54 | 6.24 | 4.52 | 5.92 | 4.88 | 5.61 | Active |  |  |  |  |  |  | Active | Active
Cc1ccc(Cn2c(/C=C3\SC(=S)N(CC(=O)O)C3=O)nc3cc(Cl)ccc32)cc1 |  | 4.67 | 5.57 | 4.86 | 4.68 | 4.57 | 4.41 | Active | Active | inactive |  |  |  | Active |  | 
Cc1ccc(Cn2c(/C=C3\SC(=S)N(CC(=O)O)C3=O)nc3ccc(F)cc32)cc1 |  | 5.41 | 5.77 | 5.41 | 5.61 | 5.24 | 5.02 | Active | Active | inactive |  |  |  | Active |  | 
COc1ccc2nc(/C=C3\SC(=S)N(CC(=O)O)C3=O)n(Cc3ccccc3F)c2c1 |  | 4.55 | 5.19 | 4.65 | 4.91 | < 4.30 | 4.44 | Active | Active | inactive |  |  |  | Active |  | 
Cc1ccc(Cn2c(/C=C3\SC(=S)N(CC(=O)O)C3=O)nc3ccccc32)cc1 |  | 5.89 | 6.27 | 5.98 | 6.02 | 5.58 | 5.49 | Active | Active | inactive | inactive | Active | inactive |  |  | 
O=C(O)CN1C(=O)/C(=C/c2nc3cc(Cl)ccc3n2Cc2ccccc2F)SC1=S |  | 5.02 | 6.06 | 5.78 | 5.56 | 5.46 | 5.25 | Active | Active | inactive |  |  |  | Active |  | 
Cc1ccc(Cn2c(/C=C3\SC(=S)N(CC(=O)O)C3=O)nc3cc(F)ccc32)cc1 |  | 5.62 | 5.93 | 5.18 | 5.48 | 4.99 | 4.86 | Active | Active | inactive |  |  |  | Active |  | 
COc1ccc2c(c1)nc(/C=C1\SC(=S)N(CC(=O)O)C1=O)n2Cc1ccc(C)cc1 |  | 5.74 | 6.11 | 5.91 | 5.75 | 5.44 | 5.25 | Active | Active | inactive |  |  |  | Active |  | 
O=C(O)CN1C(=O)/C(=C/c2nc3ccccc3n2Cc2ccc(F)c(F)c2)SC1=S |  | 4.80 | 5.56 | 5.42 | 5.14 | 5.22 | 4.87 | Active | Active | inactive |  |  |  | Active |  | 
O=C(O)CN1C(=O)/C(=C/c2nc3ccc(F)cc3n2Cc2ccccc2F)SC1=S |  | < 4.30 | 5.28 | < 4.30 | 4.65 | < 4.30 | < 4.30 | Active | Active | inactive |  |  |  | Active |  | 
